# Screen size: about 310,000 compounds; about 1,400 (0.45%) were called active.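 Rule for the calls: active = calcium response B-score plate-corrected fluorescence ratio at least 3 library SD, with starting fluorescence B-score inside 5 SD; inactive = the rest.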 This excerpt belongs to a sample that is enriched for actives.
# Target: Mas-related G-protein coupled receptor member X1 (Homo sapiens) (UniProt Q96LB2)
# Test: MrgX1 activation via calcium signaling – HEK293 cells, Fluo-4 calcium flux, primary screen (AID 588627);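 for B-score: B-score of the peak-minus-trough calcium fluorescence change over baseline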
# Details: Fluo-4 calcium fluorescence, agonist mode, at 10 µM; hits give high values
# Method in brief: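 Test system: HEK293 cells stably expressing human MrgX1 receptor; amount: 15,000 cells per well; doses: compound delivered in addition one of three; times: overnight plating before 1 h dye loading; detection: Fluo-4 NW calcium-flux fluorescence, kinetic read; read-out basis: B-scored fluorescence response ratio; controls: positive and negative controls per plate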
# Chain of Mas-related G-protein coupled receptor member X1 (Homo sapiens) (Q96LB2 whole entry, looked up): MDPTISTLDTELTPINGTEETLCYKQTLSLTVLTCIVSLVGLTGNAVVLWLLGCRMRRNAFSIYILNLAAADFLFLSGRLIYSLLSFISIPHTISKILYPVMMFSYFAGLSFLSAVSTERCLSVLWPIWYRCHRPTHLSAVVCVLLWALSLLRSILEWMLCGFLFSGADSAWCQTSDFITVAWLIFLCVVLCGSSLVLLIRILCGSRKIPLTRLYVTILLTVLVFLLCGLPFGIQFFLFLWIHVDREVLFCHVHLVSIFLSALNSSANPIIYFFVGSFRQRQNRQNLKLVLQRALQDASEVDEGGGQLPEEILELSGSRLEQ
row,SMILES,B-score
1,CCCC[C@@H]1CN=C(N)N1CCCC,inactive
2,O=C(Nc1ccccc1N1CCOCC1)c1ccc(OCc2cscn2)cc1,inactive
3,COc1ccc(CCNc2ncnc3c2nnn3Cc2ccccc2)cc1,inactive
4,CCOC(=O)/C=c1\s/c(=C\c2ccc(C#N)cc2)c(=O)n1CC(=O)Nc1cccc(C)c1C,inactive
5,CCOC(=O)c1cc2cc(C)ccc2[nH]1,inactive
6,COc1cccc(CNC(=O)c2nnn(CC(=O)Nc3cc(C)ccc3C)c2N)c1,inactive
7,CCOc1cccc(OCCCOc2cccc3cccnc23)c1,inactive
8,CCCc1nc2c(c(=O)c3ccccc3n2C)c(=O)n1-c1cc(C)cc(C)c1,inactive
9,Cc1nc2sc(C(=O)c3ccccc3)c(N)c2c2c1CCCC2,inactive
10,CC(C)(C)N(Cc1ccccc1)C(=O)c1ccncc1,inactive
11,CC1=NN(c2ccccc2)C(=O)C1C(=O)c1ccc([N+](=O)[O-])cc1 (stereo unspecified),inactive
12,Cc1cc(O)c(C2(O)C(=O)Nc3ccccc32)cc1C (stereo unspecified),inactive
13,O=C(CN1C(=O)C2C3C=CC(C3)C2C1=O)NCC1COc2ccccc2O1 (stereo unspecified),inactive
14,COC(=O)c1cc(S(=O)(=O)N2CCC(C(N)=O)CC2)oc1C,inactive
15,CS(=O)(=O)N(CC(=O)N1CCCC1)Cc1ccccc1,inactive
16,CCCCCOc1ccc(CSC2=NCCN2)cc1[N+](=O)[O-],inactive
17,O=C(O)c1ccc(/C=C2\SC(=S)N(NC(=O)c3ccc(Br)cc3)C2=O)cc1,inactive
18,CCOC(=O)c1[nH]c2ccccc2c1N=C(C)N(CC)CC,inactive
19,Cc1ccc(CNC(=O)CCC(=O)N2CC(C)Sc3ccccc32)cc1 (stereo unspecified),inactive
20,COc1cc(OC)cc(C(=O)N[C@H](C(=O)OCC(=O)NC(C)c2ccccc2)C(C)C)c1 (stereo partly specified),36 (active)
21,CC[n+]1cc(C)ccc1/C=C/c1ccc(N(C)C)cc1,27.3 (active)
22,CS(=O)(=O)c1sc(C(=O)NC(=S)Nc2ccc(OC(F)(F)F)cc2)c2c1C=CCC2,inactive
23,Cc1ccc(NC(=O)c2ccn(C(=O)Nc3ccccc3)n2)c(C)c1,inactive
24,CS(=O)(=O)N(CC(=O)N1CCCCCC1)c1cccc(Cl)c1Cl,inactive

row,SMILES,B-score
1,Cc1cc(C(=O)NNC(=S)Nc2ccccc2C)cs1,inactive
2,Cc1onc(-c2ccccc2)c1C(=O)Nc1ccccc1C#N,inactive
3,Nc1ccccc1SC(C[N+](=O)[O-])c1ccccc1 (stereo unspecified),28.1 (active)
4,O=[N+]([O-])c1ccc(F)cc1Oc1nc(-c2cccnc2)nc2ccccc12,inactive
5,COC(=O)c1ccc(NC(=O)CN(c2ccc(C)cc2)S(=O)(=O)c2c(C)n[nH]c2C)cc1,inactive
6,CN(Cc1ccccc1)C(=O)CCc1ccccc1,inactive
7,CCCCN1C(=O)/C(=C/C=C2/C=Cc3ccccc3N2CC)SC1=S,inactive
8,C=CCn1c(=NC(=O)c2cccs2)sc2cc(NC(C)=O)ccc21,inactive
9,Cc1c(CN2CC[C@@H](N3CCN(c4ccccn4)CC3)[C@H](O)C2)[nH]c2ccc(F)cc12,inactive
10,CN(c1cccc(NC(=O)Nc2ccc(Cl)cc2)c1)S(C)(=O)=O,inactive
11,CCOC(=O)CNC(=O)/C(=C\c1ccc(F)cc1)NC(=O)c1ccccc1,inactive
12,CCCc1[nH]nc2c1C(c1ccc(OC(=O)c3ccco3)cc1)C(C#N)=C(N)O2 (stereo unspecified),inactive
13,CCCCN(C(=O)CCNC(=O)NC12CC3CC(CC(C3)C1)C2)c1c(N)n(CCCC)c(=O)[nH]c1=O,inactive
14,COc1ccc2c(c1)OC(O)(C(F)(F)C(F)F)CC2=O (stereo unspecified),79.7 (active)
15,O=C(/C=C/c1cccc([N+](=O)[O-])c1)N1CCN(Cc2ccccc2)CC1,inactive
16,CCCCC(=O)NNC(=S)NC(=O)C(c1ccccc1)c1ccccc1,145 (active)
17,NC1=NC(=O)C2(COC(c3ccccc3Cl)OC2)S1 (stereo unspecified),inactive
18,Cc1ccc(S(=O)(=O)N(CC(=O)NN=C2CCN(C)CC2)c2ccc(F)cc2)cc1,inactive
19,Cn1c2ccccc2c2cc(/C=C(\NC(=O)c3ccccc3)C(=O)NCC(=O)O)ccc21,52.2 (active)
20,COc1ccc(C(C[N+](=O)[O-])n2nc(C)cc2C)cc1 (stereo unspecified),46.1 (active)
21,CC(Oc1ccc2ccccc2c1)C(=O)NNC(=S)NC(=O)c1ccco1 (stereo unspecified),69.9 (active)
22,CCC(=O)c1cn(CCOc2ccccc2OC)c2ccccc12,inactive
23,O=C(CC1SCCNC1=O)Nc1ccc(Cl)c(Cl)c1 (stereo unspecified),inactive
24,CC(C)COC(=O)c1ccc(NC(=O)C2C3C=CC(C3)C2C(=O)O)cc1 (stereo unspecified),inactive

row,SMILES,B-score
1,CCCc1ccc(OCC(=O)NNC(=S)NC(=O)c2ccco2)cc1,inactive
2,Cc1ccc(C(=O)C(C)OC(=O)Cc2n[nH]c(=O)c3ccccc23)cc1C (stereo unspecified),inactive
3,CCOc1ccc(NC(=O)c2ccc(NC(=O)CN3C(=O)C(=O)N(CC(C)C)C3=O)cc2)cc1,inactive
4,Cc1cccc(-c2nc3ccccc3c(=O)n2NC(=O)Cc2ccc(Cl)cc2)c1,inactive
5,N#C/C(=C/c1ccc(N2CCCCC2)o1)C(=O)NCCc1c[nH]c2ccccc12,37.2 (active)
6,COc1ccc2[nH]cc(CCN3C(=O)c4ccc(C(=O)O)cc4C3=O)c2c1,inactive
7,CNC(=S)N1CCC(NC(=O)C(Cc2ccc(F)cc2)NC(C)=O)CC1 (stereo unspecified),inactive
8,OC(C#CCN1CCOCC1)(c1ccccc1)C1CCCCC1 (stereo unspecified),inactive
9,O=C1/C(=C/c2ccc(F)cc2)SC(=S)N1CCCC(=O)N1CCCCC1CCO (stereo unspecified),inactive
10,Cn1c2ccccc2c(=O)c2c(=O)n(Cc3ccco3)c(COc3ccccc3)nc21,inactive
11,CCN(Cc1nc2ccccc2c(=O)[nH]1)Cc1cc(=O)oc2cc(C)c(C)cc12,34.9 (active)
12,O=C(/C=C/c1ccc(Cl)c([N+](=O)[O-])c1)c1ccc(O)cc1,inactive
13,COc1cc(/C=C(\C#N)c2nc3c(s2)CC(C)CC3)ccc1O (stereo unspecified),inactive
14,COC(=O)N/N=C/c1cn(CCCOc2ccc(C)cc2)c2ccccc12,inactive
15,CCNS(=O)(=O)c1ccc(CCC(=O)N2CCN(c3ccc(OC)cc3)CC2)cc1,inactive
16,CCCc1[nH]nc2c1C(c1ccc(Br)s1)C(C#N)=C(N)O2 (stereo unspecified),26.9 (active)
17,Nc1c(C(=O)c2cccs2)sc2nsc(SCCN3CCCCC3)c12,53.3 (active)
18,Cc1ccc(S(=O)(=O)NC2CCCCCC2)cc1C(N)=O,inactive
19,CCCCN1C(N)=NC[C@@H]1CC1CCCCC1,36.9 (active)
20,CCC1(c2ccccc2)NC(=O)N(CC(=O)c2ccc3c(c2)OCO3)C1=O (stereo unspecified),inactive
21,COc1ccc(CNc2ccc3c(c2)CCC3)cc1OC,inactive
22,O=C1/C(=C/c2ccc(F)cc2)SC(=S)N1NS(=O)(=O)c1ccccc1,27.7 (active)
23,O=C(CCN1CCN(C/C=C/c2ccccc2)CC1)Nc1ccccc1Cl,inactive
